In general, pKi refers to −log10 of the Ki, conventionally taken in molar units.

Among the data in ChEMBL document CHEMBL1133607, “Nonpeptide analogues of dynorphin A(1-8): design, synthesis, and pharmacological evaluation of kappa-selective agonists” (J Med Chem, 2000) are Selectivity ratio and Ki values, retold here.

One experiment is filed under the species Cavia porcellus. The experiment is described as follows: Ratio of affinity towards delta to kappa opioid receptor.
The target of experiment [1] is Delta-type opioid receptor (Rattus norvegicus, UniProt P33533). The experiment is described as follows: Displacement of [3H]diprenorphine opioid receptor delta 1 on crude membrane fractions obtained from the whole rat brain (minus cerebellum). In kind it is tissue-based. Summed up: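 Rat whole-brain (minus cerebellum) crude membranes, 1 mg protein/tube, in 50 mM Tris-HCl pH 7.4 with aprotinin, leupeptin and bacitracin. […] U50,488 and DAMGO (300 nM each) saturate κ and µ sites; 1 µM DPDPE defines nonspecific binding. Compounds tested at 10^-11 to 10^-5 M. Ki values are the mean of three experiments in duplicate.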
Delta-type opioid receptor, sequence (P33533 whole entry): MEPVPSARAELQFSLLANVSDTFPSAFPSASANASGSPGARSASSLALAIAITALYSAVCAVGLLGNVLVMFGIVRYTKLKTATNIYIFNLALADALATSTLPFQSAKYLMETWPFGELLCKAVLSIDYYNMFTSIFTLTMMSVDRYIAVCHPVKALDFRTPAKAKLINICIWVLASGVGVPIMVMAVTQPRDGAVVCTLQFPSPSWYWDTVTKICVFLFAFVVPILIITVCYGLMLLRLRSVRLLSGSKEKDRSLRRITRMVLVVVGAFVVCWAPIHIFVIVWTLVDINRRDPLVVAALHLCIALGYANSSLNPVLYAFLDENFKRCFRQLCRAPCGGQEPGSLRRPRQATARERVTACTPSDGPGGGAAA
Background: Displacement assays read how much labelled ligand stays bound in the presence of the test substance.

Experiment [2] addresses Opioid receptors; mu & kappa (UniProt P41145+P35372). The experiment is described as follows: Ratio of affinity towards mu and kappa opioid receptors. The experiment is classed as protein assay.
Experiment [3] concerns the target Kappa-type opioid receptor (Cavia porcellus, UniProt P41144). Briefly: Displacement of [3H]-U-69,593 from Opioid receptor kappa 1 in guinea pig cerebellar.
The target of the next experiment is Mu-type opioid receptor (Rattus norvegicus, UniProt P33535). The experiment is described as follows: Displacement of [3H]diprenorphine from opioid receptor mu 1 on crude membrane fractions obtained from whole rat brain (minus cerebellum). The experiment is classed as tissue-based. Put shortly:
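Rat whole-brain (minus cerebellum) crude membranes, 1 mg protein/tube, in 50 mM Tris-HCl pH 7.4 with aprotinin, leupeptin and bacitracin. […] U50,488 and DADLE (300 nM each) saturate κ and δ sites; 1 µM DAMGO defines nonspecific binding. Compounds tested at 10^-11 to 10^-5 M. Ki values are the mean of three experiments in duplicate.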

Each structure is given as a SMILES string. pKi: −log10 of the molar value.

Mu-type opioid receptor, sequence (P33535 whole entry): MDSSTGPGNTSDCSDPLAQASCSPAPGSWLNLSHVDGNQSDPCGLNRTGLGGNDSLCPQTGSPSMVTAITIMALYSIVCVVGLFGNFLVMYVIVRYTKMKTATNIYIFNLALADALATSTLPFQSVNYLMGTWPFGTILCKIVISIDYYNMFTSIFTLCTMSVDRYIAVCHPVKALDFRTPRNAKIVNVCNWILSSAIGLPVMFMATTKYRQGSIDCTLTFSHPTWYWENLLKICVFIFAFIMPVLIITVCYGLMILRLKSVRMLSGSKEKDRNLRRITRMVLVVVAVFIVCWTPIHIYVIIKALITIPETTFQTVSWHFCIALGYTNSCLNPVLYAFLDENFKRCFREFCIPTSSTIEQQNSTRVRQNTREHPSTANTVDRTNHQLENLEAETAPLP
Opioid receptors; mu & kappa, sequence (P35372 whole entry, looked up): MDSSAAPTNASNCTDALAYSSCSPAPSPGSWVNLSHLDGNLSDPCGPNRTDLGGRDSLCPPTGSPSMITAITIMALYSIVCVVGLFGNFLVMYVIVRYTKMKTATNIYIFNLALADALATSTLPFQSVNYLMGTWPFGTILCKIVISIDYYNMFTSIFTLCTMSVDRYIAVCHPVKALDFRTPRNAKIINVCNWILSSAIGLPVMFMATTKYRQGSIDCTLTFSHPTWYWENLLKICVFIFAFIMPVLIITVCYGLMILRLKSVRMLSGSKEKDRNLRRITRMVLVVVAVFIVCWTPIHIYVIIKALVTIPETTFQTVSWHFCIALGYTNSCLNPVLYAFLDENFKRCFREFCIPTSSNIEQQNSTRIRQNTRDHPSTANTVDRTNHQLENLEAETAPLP
Opioid receptors; mu & kappa, sequence (P41145 whole entry, looked up): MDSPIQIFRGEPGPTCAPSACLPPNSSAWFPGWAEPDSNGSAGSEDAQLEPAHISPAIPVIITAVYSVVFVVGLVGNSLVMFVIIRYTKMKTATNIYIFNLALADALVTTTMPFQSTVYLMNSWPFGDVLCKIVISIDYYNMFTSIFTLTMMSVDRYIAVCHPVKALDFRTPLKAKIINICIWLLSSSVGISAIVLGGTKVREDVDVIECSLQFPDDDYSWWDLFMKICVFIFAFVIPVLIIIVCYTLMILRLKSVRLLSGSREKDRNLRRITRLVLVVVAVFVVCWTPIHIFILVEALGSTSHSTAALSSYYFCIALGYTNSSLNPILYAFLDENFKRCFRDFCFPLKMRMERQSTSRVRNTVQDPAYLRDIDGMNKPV
Kappa-type opioid receptor, sequence (P41144 whole entry): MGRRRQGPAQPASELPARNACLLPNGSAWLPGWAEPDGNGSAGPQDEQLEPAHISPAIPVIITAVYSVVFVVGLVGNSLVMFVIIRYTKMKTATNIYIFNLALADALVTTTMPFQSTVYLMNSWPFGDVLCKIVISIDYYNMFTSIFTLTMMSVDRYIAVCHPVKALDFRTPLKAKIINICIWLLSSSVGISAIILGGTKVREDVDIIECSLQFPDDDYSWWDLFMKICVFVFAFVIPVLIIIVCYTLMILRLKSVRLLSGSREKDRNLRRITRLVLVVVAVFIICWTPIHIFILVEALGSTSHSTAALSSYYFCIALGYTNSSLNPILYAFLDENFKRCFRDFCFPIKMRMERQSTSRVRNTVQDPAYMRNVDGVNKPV

`CCCCC(=N)NCCCNC(=O)C(CC(C)C)NC(=O)CNC(=O)[C@]1(c2ccccc2)CC1CN1CC[C@@]2(C)c3cc(O)ccc3CC1C2C` (stereo not given in full): the Selectivity ratio in the experiment filed under Cavia porcellus was determined as 275; in experiment [2] it was 192. Moreover, the pKi in experiment [1] is 5.31; in experiment [3] it was 7.74; at Mu-type opioid receptor it was 5.46.

As for `CCCCC(=N)NCCCCNC(=O)C(CC(C)C)NC(=O)CNC(=O)[C@]1(c2ccccc2)CC1CN1CC[C@@]2(C)c3cc(O)ccc3CC1C2C` (stereo not given in full), the Selectivity ratio stood at 359 in the experiment filed under Cavia porcellus and 325 in experiment [2]. The pKi in experiment [1] was 5.44; in experiment [3], 7.99; at Mu-type opioid receptor, 5.48.

In the case of `CCC(=N)NCCCCNC(=O)C(CC(C)C)NC(=O)CNC(=O)[C@]1(c2ccccc2)CC1CN1CC[C@@]2(C)c3cc(O)ccc3CC1C2C` (stereo not given in full), the Selectivity ratio in the experiment filed under Cavia porcellus was 55.2; in experiment [2], 42.6. Moreover, the negative logarithm of the Ki (pKi) in experiment [1] was 5.01; in experiment [3] it was 6.76; on Mu-type opioid receptor, 5.13.

As for `CCCC(=N)NCCCCCCNC(=O)C(CC(C)C)NC(=O)CNC(=O)[C@]1(c2ccccc2)CC1CN1CC[C@@]2(C)c3cc(O)ccc3CC1C2C` (stereo not given in full), the values for the Selectivity ratio (in the experiment listed under Cavia porcellus; in experiment [2]) were 158 and 125, respectively. For the same compound, the pKi in experiment [1] is 5.61; in experiment [3] it was 7.81; at Mu-type opioid receptor it was 5.64.

As to `CCCCC(=N)NCCCCCNC(=O)C(CC(C)C)NC(=O)[C@]1(c2ccccc2)CC1CN1CC[C@@]2(C)c3cc(O)ccc3CC1C2C` (stereo not given in full), the Selectivity ratio in the experiment listed under Cavia porcellus was 36.6; in experiment [2], 24.3. Besides, the negative logarithm of the Ki (pKi) is 5.44 in experiment [1], 7.01 in experiment [3] and 5.62 at Mu-type opioid receptor.

As for `CCCC(=N)NCCCNC(=O)C(CC(C)C)NC(=O)CNC(=O)[C@]1(c2ccccc2)CC1CN1CC[C@@]2(C)c3cc(O)ccc3CC1C2C` (stereo not given in full), the Selectivity ratio in the experiment listed under Cavia porcellus turned out to be 118; in experiment [2], 133. Besides, the pKi is 5.02 in experiment [1], 7.09 in experiment [3] and 4.97 on Mu-type opioid receptor.

On to `CCCC(=N)NCCCCCCNC(=O)C(CC(C)C)NC(=O)[C@]1(c2ccccc2)CC1CN1CC[C@@]2(C)c3cc(O)ccc3CC1C2C` (stereo not given in full), for which the Selectivity ratio stood at 28.4 in the experiment filed under Cavia porcellus and 15.6 in experiment [2]. Further, the pKi in experiment [1] is 5.46; in experiment [3], 6.91; on Mu-type opioid receptor it was 5.72.

`CC(C)CC(NC(=O)CNC(=O)[C@]1(c2ccccc2)CC1CN1CC[C@@]2(C)c3cc(O)ccc3CC1C2C)C(=O)NCCCN` (stereo not given in full): the Selectivity ratio in the experiment listed under Cavia porcellus turned out to be 37.6; in experiment [2] it was 57. Also, the pKi in experiment [1] was 4.97; in experiment [3], 6.55; on Mu-type opioid receptor it was 4.79.

Take `CC(C)CC(NC(=O)CNC(=O)[C@]1(c2ccccc2)CC1CN1CC[C@@]2(C)c3cc(O)ccc3CC1C2C)C(=O)NCCCCN` (stereo not given in full): the Selectivity ratio in the experiment listed under Cavia porcellus is 38.7; in experiment [2], 49.1. The pKi was 4.98 in experiment [1], 6.57 in experiment [3] and 4.88 on Mu-type opioid receptor.

Regarding `CCC(=N)NCCCNC(=O)C(CC(C)C)NC(=O)CNC(=O)[C@]1(c2ccccc2)CC1CN1CC[C@@]2(C)c3cc(O)ccc3CC1C2C` (stereo not given in full), the Selectivity ratio stood at 40.5 in the experiment listed under Cavia porcellus and 42.5 in experiment [2]. In addition, the values for the pKi (in experiment [1]; in experiment [3]; at Mu-type opioid receptor) were 4.98, 6.59 and 4.96, respectively.

As for `CCC(=N)NCCCCCCNC(=O)C(CC(C)C)NC(=O)CNC(=O)[C@]1(c2ccccc2)CC1CN1CC[C@@]2(C)c3cc(O)ccc3CC1C2C` (stereo not given in full), the results for the Selectivity ratio (in the experiment filed under Cavia porcellus; in experiment [2]) were 108 and 89.8, respectively. The values for the pKi (in experiment [1]; in experiment [3]; at Mu-type opioid receptor) were 5.30, 7.33 and 5.38, respectively.

For `CC(C)CC(NC(=O)CNC(=O)[C@]1(c2ccccc2)CC1CN1CC[C@@]2(C)c3cc(O)ccc3CC1C2C)C(=O)NCCCCCN` (stereo not given in full), the Selectivity ratio came out at 38.9 in the experiment listed under Cavia porcellus and 44.4 in experiment [2]. Besides, the pKi in experiment [1] was 5.02; in experiment [3], 6.61; on Mu-type opioid receptor, 4.96.
